Compound activity (PubChem BioAssay)
MT stabilize HCS = stabilizes microtubules in HeLa cells; AID 2205; HeLa tubulin immunostaining HCS, 24 h; share of cells brighter than vehicle mean+2SD; % tubulin-high responders, % at 10 µM; 0.83% of 200,000 active;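 active = plate Z-score above 3 for both tubulin-high and condensed-nucleus cell shares, with cell loss under 80%, at 10 µM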;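 also: anti alpha tubulin signal scored within the nucleus-defined area of each cell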
Ba/F3 V617F tox = reduce viability of Ba/F3 cells dependent on JAK2V617F; Ba/F3 EpoR-JAK2V617F viability, ATP luminescence; 1.1% of 220,000 active; inhibition, % at 5.6 µM;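 active = inhibition above the campaign mean plus 3 SD over all tested compounds, cut at about 24% in these data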;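 also: cytokine-independent growth of Ba/F3 cells driven by EpoR plus mutant JAK2; 0% = DMSO-treated cells and 100% = JAK inhibitor I control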
b-catenin transl = beta-catenin nuclear translocation modulation | HeLa beta-catenin nuclear translocation, immunofluorescence imaging | 0.3% of 190,000 active | nuclear translocation activity, % at 5 µM;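 active = nuclear translocation activity above 50% at 5 µM, with a well cell count of 50 or more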;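 also: per-cell ratio of nuclear to cytoplasmic median beta-catenin stain intensity; plate controls were DMSO negative control for no effect and GSK-3 inhibitor IX positive control for full effect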
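Test system: HeLa cells, endogenous beta-catenin; Compound: single 5 µM dose plus 0.02–20 µM confirmation series; Times: compound exposure 24 h at 37°C; Signal: fluorescence imaging of beta-catenin antibody stain plus DAPI; Read-out: % activation, nuclear-to-cytoplasmic median beta-catenin signal ratio per cell.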
IEC-6 tox = kills IEC-6 intestinal cells in KLF5 counter-screen. IEC-6 cytotoxicity, luminescence viability. inhibition, % at 5 µM. 0.78% of 290,000 active. AID 1825; in the data active = inhibition above about 22%;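 also: 0% = plate median of test compound wells and 100% = cytotoxic reference compound wells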
APP 5UTR inh = APP translation inhibition | SH-SY5Y APP 5'UTR-luciferase reporter, luminescence | inhibition, % at 2 µM | 0.82% of 190,000 active | AID 1285;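 active = inhibition above a set limit, derived from the sample mean plus 3 SD, cut at about 45% in these data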
BaF3 tox = parental Ba/F3 viability inhibition as JAK2V617F counter-screen. CellTiter-Glo ATP luminescence. inhibition, % at 5.6 µM. 1.1% of 220,000 active. AID 1486;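 active = inhibition above a per-campaign cutoff, the mean inhibition of all tested compounds plus 3 SD, cut at about 27% in these data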;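 also: 0% = DMSO wells and 100% = JAK Inhibitor I control wells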
Starred values were filed as active, the others as inactive; x = no result given. Compounds with a hit are over-represented: about 2.2% of the library has one in this group of screens.

SMILES | MT stabilize HCS | Ba/F3 V617F tox | b-catenin transl | IEC-6 tox | APP 5UTR inh | BaF3 tox
CC(=O)N1CCN(C2c3cccc4cccc(c34)C2NS(=O)(=O)c2ccccc2)CC1 (centres undefined) | 4 | 2 | -1 | 3 | -10 | 0
COc1ccc(-c2nnc(SCC(=O)NC3CCCC3)n2C)cc1 | x | x | x | -1 | x | x
COc1ccc(CN2CCNC(=O)C2CC(=O)N(C)CCC2CCOCC2)c(OC)c1 (centres undefined) | x | x | x | -3 | x | x
COc1cc2c(cc1OC)C(C)N(C(=O)Nc1ccc(F)cc1)CC2 (centres undefined) | x | x | x | 17 | x | x
Cc1cc(N2CCOCC2)nc(NCc2ccccc2)n1 | 1 | 2 | 1 | 9 | 5 | 6
COc1ccccc1C(=O)N/C(=C/c1ccc2c(c1)OCO2)C(=O)Nc1ccc(C(=O)O)cc1 | x | x | x | -6 | x | x
COc1ccc(/C=C/c2nc3ccccc3n2C)cc1 | 3 | 26* | -2 | 12 | 19 | 31*
O=C(Nc1ccccc1)c1nnsc1S(=O)c1ccc(Cl)cc1 (centres undefined) | 2 | -2 | 0 | 6 | 0 | -4
COc1ccc(OC)c(Nc2ncnc3ccc(Br)cc23)c1 | x | x | x | 5 | x | x
Fc1ccc(/C=N/n2cnn(Cc3ccccc3Cl)c2=S)cc1 | 4 | -3 | -1 | -6 | 62* | 1
Cc1ccc(NS(=O)(=O)c2ccc3c(c2)n(C)c(=O)n3C)cc1 | x | x | x | 0 | x | x
CCOc1cc(C)c(S(=O)(=O)Nc2ccc3cn[nH]c3c2)cc1C | 3 | 5 | -2 | 10 | 6 | 40*
COc1ccc(C2=NCC(CSc3nnc(-c4ccc5c(c4)OCO5)o3)S2)cc1 (centres undefined) | 4 | -1 | -4 | -1 | -1 | 51*
Cn1cc([N+](=O)[O-])c(C(=O)Nc2ccc(-c3nc4ccccc4[nH]3)cc2)n1 | 4 | 4 | x | 25* | -51 | 1
O=C1c2cccc3cc([N+](=O)[O-])cc(c23)C(=O)N1CCN1CCCC1 | x | 99* | 5 | 100* | x | 104*
N=C1C(c2nc3ccccc3c(=O)[nH]2)=C(O)CN1c1ccccc1 | 42* | 2 | x | 2 | -2 | 3
CN(C)c1ccc(/C=C/c2cccc[n+]2[O-])cc1 | x | -3 | -1 | -10 | x | -6
CC1=CC(=O)C=C(C)C1=NOS(=O)(=O)c1ccccc1 | 3 | 76* | -6 | 7 | 80* | 48*
O=C(c1ccco1)N(Cc1cc2ccccc2[nH]c1=O)C1CCCCC1 | 1 | -5 | -2 | 2 | -14 | -4
NC(=O)c1ccc2c(=O)n3c(-c4cc(Cl)c(N)c(Cl)c4)csc3nc2c1 | x | x | 66* | x | x | x
O=C1C(Cl)=C(NCCCN2CCOCC2)C(=O)N1CCc1ccccc1 | 3 | 5 | x | 8 | 51* | 4
O=C(N/N=C/c1ccc(Cl)cc1Cl)Nc1ccccc1 | 19* | -5 | 10 | -7 | -10 | 0
COc1ccc2oc(C(=O)OCC(=O)Nc3ccc(C(=O)N(C)C)cc3)c(C)c2c1 | x | x | x | -4 | x | x
N=c1c2c(n(Cc3ccc(Br)cc3)c3c1CCC3)CCCC2 | 3 | 100* | -2 | 18 | -3 | 75*
CCOC(=O)c1c(NC(C)=O)sc2c(O)cccc12 | 5 | 1 | 5 | -3 | 55* | 4
SMILES | MT stabilize HCS | Ba/F3 V617F tox | b-catenin transl | IEC-6 tox | APP 5UTR inh | BaF3 tox
CCN(Cc1ccncc1)C(=O)c1ccc(Br)o1 | x | x | x | 3 | x | x
CCNc1c(NS(=O)(=O)c2ccc(F)c(Cl)c2)c(=O)oc2ccccc12 | x | x | x | 0 | x | x
CCC(=O)N/C(N)=N/c1nc(C)c2cc(C)c(C)cc2n1 | x | 38* | 11 | 4 | x | 53*
CN(CCC#N)C(=O)c1ccc(CNS(=O)(=O)c2ccc(F)cc2)cc1 | 2 | 4 | 0 | 1 | x | 7
CCOC(=O)N/N=C/c1ccccc1F | 3 | 2 | 2 | 4 | -48 | 2
O=C(COc1ccccc1[N+](=O)[O-])N/N=C/C=C/c1ccco1 | 4 | 3 | -1 | -5 | -15 | 95*
Cn1c(=O)[nH]c(=O)c2c1nc(CN1CCN(c3cccc(Cl)c3)CC1)n2Cc1ccccc1Cl | 14* | -6 | -1 | 2 | 12 | -1
CCCC[n+]1c2ccccc2cc2ccccc21 | x | x | x | -5 | x | x
CC1=NN(S(=O)(=O)c2ccc(C)cc2)C(=O)c2ccccc2O1 | x | -2 | -1 | -2 | x | -8
COC(C(=O)N/N=C(\C)c1ccc(O)cc1)c1ccccc1 (centres undefined) | x | x | x | 5 | x | x
CC(C(=O)NCc1ccccc1)N1CCN(c2ccc(F)cc2)CC1 (centres undefined) | x | x | x | 4 | x | x
COC(=O)c1ccc(NC(=O)CSc2nnc(COc3ccc4c(c3)CCCC4)o2)cc1 | 3 | -3 | 5 | -6 | -3 | 96*
Cc1ncc(CN2CCC(C(=O)Nc3ccc(-n4cccn4)cc3)CC2)s1 | x | x | x | 0 | x | x
Cc1cc(C(=O)CSc2nnc(NCc3ccccc3)s2)c(C)n1C | 46 | -5 | 111* | 12 | 2 | 0
Cc1cccc(N2CC(O)(c3cccs3)[N+]3=C2CCCC3)c1C (centres undefined) | 7 | 24* | -2 | 8 | -5 | 36*
COC(=O)COc1cccc2c(=O)n(CC(=O)N3CCCCC3)ccc12 | x | -2 | 0 | -5 | x | -1
Cc1cc(C)nc(S/C=C/C(=O)c2ccccc2F)n1 | x | -1 | 5 | -2 | x | -3
Fc1ccc(Br)cc1C1C=C(c2ccc(Br)cc2)Nc2ncnn21 (centres undefined) | 49* | -5 | -11 | 0 | 3 | 0
COc1cccc(N2CCN(S(=O)(=O)c3ccc4c(c3)NC(=O)CS4)CC2)c1 | x | x | x | -8 | x | x
c1ccc(C[n+]2cccc(-c3ccccc3)c2)cc1 | 4 | 65* | -4 | -5 | 16 | 64*
CCSc1ccc2cc(OC)ccc2[n+]1CC | 5 | 82* | 0 | -6 | 36 | 88*
Cc1cc(C(=O)CN2C(=O)c3ccccc3S2(=O)=O)c(C)n1CC1CCCO1 (centres undefined) | 6 | -3 | -4 | -3 | 86* | 1
O=C(O)Cc1ccc2c(c1)N(S(=O)(=O)c1cccs1)CC(C(=O)O)O2 (centres undefined) | x | x | x | -6 | x | x
O=c1[nH]c(CN2CCN(c3ccc(O)cc3)CC2)nc2scc(-c3ccc(Cl)cc3)c12 | 21* | 4 | 7 | 20 | 62* | 9
CC1(C)C2CCC1(C)C(OCCNCCOC(=O)Nc1ccccc1)C2 (centres undefined) | x | -1 | 0 | 2 | x | -2
Cc1ccc(-c2ccc(/C=C3\SC(N4CCOCC4)=NC3=O)o2)cc1 | 5 | -3 | 2 | 102* | 17 | 11
CCCCNC(=O)c1nn2c(C(F)(F)F)cc(-c3ccc(OC)cc3)nc2c1Br | x | x | x | 5 | x | x
CCOC(=O)Cc1c(C)nc2c(-c3ccccc3)c[nH]n2c1=O | 19* | 6 | -1 | 3 | -13 | 4
O=C(NOC(=O)c1c(F)cccc1Cl)c1ccc(Cl)c(Cl)c1 | x | x | x | 7 | x | x
CC(=O)c1ccc(NS(=O)(=O)c2ccc(-c3cnc(C4CC4)o3)cc2)cc1 | x | x | x | 2 | x | x
